Values belong to the compound of their own block, whether it stands above or below them. Activity calls are given as the source filed them. The rule behind the calls is not given here.
Tests used:
[1] = organism: Danio rerio; test: Induction of apoptosis in zebrafish embryo at 300 uM measured 10 to 24 hrs post fertilization by TUNEL assay in presence of MO, p53 MO; format: organism-based; settings: in vivo
Procedure, shortened: (§1)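 TOPdGFP transgenic zebrafish embryos injected at the one- or two-cell stage with 5 ng control or p53 morpholino. Exposed 10–24 hpf at 28.5 °C in E3 medium containing 300 μM compound. TOPdGFP in the midbrain tectum imaged by fluorescence microscopy; apoptotic cells detected by TUNEL kit.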

[2] = organism: Danio rerio; test: Activation of GSK-3beta in zebrafish embryo assessed as reduction of pigment cells on tail at 300 uM measured 4 to 30 hrs post fertilization
[3] = tested on: SW480; test: Effect on CK1alpha expression in human SW480 cells at 10 to 30 uM after 24 hrs by Western blot analysis; format: functional, cell-based
Procedure, shortened: (§2)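 SW480 cells, 1 × 10^6 per 90 mm dish, treated 24 h after seeding for 24 h. Whole-cell lysates made in Triton/deoxycholate buffer with phosphatase and protease inhibitors; cytosolic and nuclear fractions prepared by NE-PER. Proteins run on 10% SDS-PAGE, blotted to PVDF, probed, detected by ECL. Bands normalized to β-actin or histone H1.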

[4] = target: T1, Glycogen synthase kinase-3 beta (Homo sapiens, UniProt P49841); test: Activation of GSK-3beta in human SW480 cells assessed as downregulation of beta-catenin expression in cytosolic fraction at 10 to 30 uM after 24 hrs by Western blot analysis; format: cell-based; procedure, shortened: as §2
Target sequence in this assay (P49841 whole entry, looked up): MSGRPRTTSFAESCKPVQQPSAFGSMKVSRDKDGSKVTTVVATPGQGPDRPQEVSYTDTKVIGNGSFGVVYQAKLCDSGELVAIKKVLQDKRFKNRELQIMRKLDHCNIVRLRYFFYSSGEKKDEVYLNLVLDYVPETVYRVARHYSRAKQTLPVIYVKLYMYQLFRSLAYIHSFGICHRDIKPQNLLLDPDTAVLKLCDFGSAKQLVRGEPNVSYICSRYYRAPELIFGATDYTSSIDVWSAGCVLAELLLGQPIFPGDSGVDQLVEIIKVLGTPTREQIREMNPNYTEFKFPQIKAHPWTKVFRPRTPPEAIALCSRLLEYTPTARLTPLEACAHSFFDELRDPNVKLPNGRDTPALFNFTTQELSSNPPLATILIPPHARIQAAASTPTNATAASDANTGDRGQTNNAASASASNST

[5] = target: T1, Glycogen synthase kinase-3 beta; test: Activation of GSK-3beta in human SW480 cells assessed as increase in phosphorylation of beta-catenin at Ser37 at 30 uM after 24 hrs by Western blot analysis in presence of CK1alpha siRNA; format: cell-based
Procedure, shortened: (§3)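 SW480 cells, 5 × 10^4/well, grown 24 h, then transfected for 6 h with control or CK1α siRNA (10 pmol, Lipofectamine 2000). Compound then added in DMEM/10% FBS for 24 h. Whole-cell lysates Western blotted, normalized to β-actin.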
Target sequence in this assay (P49841 whole entry, looked up): as above

[6] = target: T1, Glycogen synthase kinase-3 beta; test: Activation of GSK-3beta in human SW480 cells assessed as increase in phosphorylation of beta-catenin at Ser33 at 30 uM after 24 hrs by Western blot analysis in presence of GSK-3beta siRNA; format: cell-based
Procedure, shortened: (§4)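 SW480 cells, 1 × 10^5/well, grown 24 h, then transfected for 3 h with control or GSK3β siRNA (10 pmol, Lipofectamine 2000). Compound then added in DMEM/10% FBS for 24 h. Whole-cell lysates Western blotted, normalized to β-actin.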
Target sequence in this assay (P49841 whole entry, looked up): as above

[7] = organism: Danio rerio; test: Activation of GSK-3beta in zebrafish embryo assessed as suppression of mitf gene expression in neural crest cells at 300 uM measured 24 hrs post fertilization by in situ hybridization method in presence of MO, p53 MO; format: cell-based
[8] = target: T1, Glycogen synthase kinase-3 beta; test: Activation of GSK-3beta in human SW480 cells assessed as increase in phosphorylation of beta-catenin at Thr41 at 30 uM after 24 hrs by Western blot analysis in presence of control siRNA; format: cell-based; procedure, shortened: as §4
Target sequence in this assay (P49841 whole entry, looked up): as above

[9] = tested on: HEK293; test: Cytotoxicity against HEK293 cells assessed as cell viability after 24 hrs by fluorescence assay; format: cell-based; settings: Homo sapiens, HEK293, 24 h
[10] = target: T1, Glycogen synthase kinase-3 beta; test: Activation of GSK-3beta in human SW480 cells assessed as increase in phosphorylation of beta-catenin at Ser37 at 30 uM after 24 hrs by Western blot analysis in presence of control siRNA; format: cell-based; procedure, shortened: as §4
Target sequence in this assay (P49841 whole entry, looked up): as above

[11] = target: T1, Glycogen synthase kinase-3 beta; test: Activation of GSK-3beta in human SW480 cells assessed as increase in phosphorylation of beta-catenin at Thr41 at 30 uM after 24 hrs by Western blot analysis in presence of GSK-3beta siRNA; format: cell-based; procedure, shortened: as §4
Target sequence in this assay (P49841 whole entry, looked up): as above

[12] = tested on: HEK-293T; test: Cytotoxicity against HEK293T cells assessed as cell viability after 24 hrs by fluorescence assay; format: cell-based; settings: Homo sapiens
[13] = target: T1, Glycogen synthase kinase-3 beta; test: Inhibition of GSK-3beta phosphorylation at Ser9 in human SW480 cells at 30 uM after 24 hrs by Western blot analysis in presence of control and GSK-3beta siRNA; format: cell-based; procedure, shortened: as §4
[14] = target: T1, Glycogen synthase kinase-3 beta; test: Activation of GSK-3beta in human SW480 cells assessed as increase in phosphorylation of beta-catenin at Thr41 at 30 uM after 24 hrs by Western blot analysis in presence of CK1alpha siRNA; format: cell-based; procedure, shortened: as §3
[15] = tested on: SW480; test: Effect on GSK-3beta expression in human SW480 cells at 10 to 30 uM after 24 hrs by Western blot analysis; format: functional, cell-based; procedure, shortened: as §2
[16] = tested on: HCT-116; test: Cytotoxicity against Wnt-dependent human HCT116 cells assessed as cell viability after 24 hrs by fluorescence assay; format: functional, cell-based; settings: HCT-116, 24 h
[17] = tested on: HEK293; test: Cytotoxicity against HEK293 cells transfected with SuperTOPFlash reporter gene assessed as cell viability at 5 to 20 uM after 24 hrs by fluorescence assay; format: cell-based; settings: human, hek293, 24 h
Procedure, shortened: (§5)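 STF/293 cells seeded 3 × 10^4/well, grown 24 h, then exposed 24 h to compound diluted in medium (DMSO final below 0.1%). Cells washed, then given fluorescein diacetate 10 μg/mL in PBS for 1 h at 37 °C. Fluorescence read at ex 485/em 538 nm. Mean ± SE, n = 3.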

[18] = Activation of GSK-3beta in zebrafish embryo assessed as suppression of Wnt/beta-catenin signaling pathway at 300 uM measured 10 to 24 hrs post fertilization by TOPdGFP reporter gene-based fluorescence microscopic analysis in presence of MO, p53 MO; settings: Danio rerio; procedure, shortened: as §1
[19] = tested on: RKO; test: Cytotoxicity against Wnt-independent human RKO cells assessed as cell viability after 24 hrs by fluorescence assay; format: functional, cell-based
[20] = organism: Danio rerio; test: Activation of GSK-3beta in zebrafish embryo assessed as reduction of BIO-induced eyeless phenotype appearance at 100 uM measured 4 to 30 hrs post fertilization; design: scale not given: the % may be the effect or the level left
Procedure, shortened: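 Zebrafish embryos exposed 4–30 hpf at 28.5 °C in E3 medium to BIO (0.5 μM) alone or BIO plus compound (100 μM), then examined under a stereomicroscope.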

[21] = target: T1, Glycogen synthase kinase-3 beta; test: Activation of GSK-3beta in human SW480 cells assessed as increase in phosphorylation of beta-catenin at Ser33 at 30 uM after 24 hrs by Western blot analysis in presence of CK1alpha siRNA; format: cell-based; procedure, shortened: as §3
[22] = target: T1, Glycogen synthase kinase-3 beta; test: Activation of GSK-3beta in human SW480 cells assessed as increase in phosphorylation of beta-catenin at Thr41 at 10 to 30 uM after 24 hrs by Western blot analysis; format: cell-based; procedure, shortened: as §2
[23] = Cytotoxicity against Wnt-dependent human DLD1 cells assessed as cell viability after 24 hrs by fluorescence assay; format: functional, cell-based; settings: DLD-1, 24 h
[24] = target: T1, Glycogen synthase kinase-3 beta; test: Activation of GSK-3beta in HEK293 cells assessed as suppression of TCF/beta-catenin transcriptional activity after 24 hrs by SuperTOPFlash reporter gene assay; format: cell-based
Procedure, shortened: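 STF/293 cells (293 cells stably carrying SuperTOPFlash, seven LEF/TCF sites) seeded 3 × 10^4/well; 24 h later given compound plus LiCl (final 15 mM) for 24 h. Cells lysed and firefly luciferase read, compared with no-compound control. DMSO final below 0.1%. At least triplicate; mean ± SE, n = 3.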

[25] = target: T1, Glycogen synthase kinase-3 beta; test: Inhibition of GSK-3beta phosphorylation at Ser9 in human SW480 cells at 30 uM after 24 hrs by Western blot analysis in presence of CK1alpha siRNA; format: cell-based; procedure, shortened: as §3
[26] = target: T1, Glycogen synthase kinase-3 beta; test: Activation of GSK-3beta in human SW480 cells assessed as increase in phosphorylation of beta-catenin at Ser37 at 30 uM after 24 hrs by Western blot analysis in presence of GSK-3beta siRNA; format: cell-based; procedure, shortened: as §4
[27] = target: Casein kinase I isoform alpha (Homo sapiens) (UniProt P48729); test: Effect on CK1alpha in human SW480 cells assessed as change in phosphorylation of beta-catenin at Ser45 at 10 to 30 uM after 24 hrs by Western blot analysis; format: cell-based; procedure, shortened: as §2
Sequence of Casein kinase I isoform alpha (Homo sapiens) (P48729 2-337 limits assumed): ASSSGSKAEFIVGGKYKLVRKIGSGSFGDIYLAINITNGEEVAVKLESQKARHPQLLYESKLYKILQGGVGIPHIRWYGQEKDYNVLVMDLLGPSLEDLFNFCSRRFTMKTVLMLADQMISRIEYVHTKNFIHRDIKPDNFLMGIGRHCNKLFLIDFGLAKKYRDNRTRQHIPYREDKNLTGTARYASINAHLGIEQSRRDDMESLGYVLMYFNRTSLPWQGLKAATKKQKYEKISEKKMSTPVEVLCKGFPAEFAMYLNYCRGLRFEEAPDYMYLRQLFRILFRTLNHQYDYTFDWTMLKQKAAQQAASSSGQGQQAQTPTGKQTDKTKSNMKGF

[28] = target: T1, Glycogen synthase kinase-3 beta; test: Activation of GSK-3beta in human SW480 cells assessed as increase in phosphorylation of beta-catenin at Ser37 at 10 to 30 uM after 24 hrs by Western blot analysis; format: cell-based; procedure, shortened: as §2
[29] = target: T1, Glycogen synthase kinase-3 beta; test: Activation of GSK-3beta in human SW480 cells assessed as increase in phosphorylation of beta-catenin at Ser33 at 10 to 30 uM after 24 hrs by Western blot analysis; format: cell-based; procedure, shortened: as §2
[30] = tested on: SW480; test: Cytotoxicity against Wnt-dependent human SW480 cells assessed as cell viability after 24 hrs by fluorescence assay; settings: SW480, 24 h
[31] = target: T1, Glycogen synthase kinase-3 beta; test: Activation of GSK-3beta in human SW480 cells assessed as increase in phosphorylation of beta-catenin at Ser33 at 30 uM after 24 hrs by Western blot analysis in presence of control siRNA; format: cell-based; procedure, shortened: as §4
[32] = organism: Danio rerio; test: Activation of GSK-3beta in zebrafish embryo assessed as suppression of zic2a gene expression in midbrain tectum at 300 uM measured 4 to 24 hrs post fertilization by in situ hybridization method in presence of MO, p53 MO; format: tissue-based
[33] = target: T1, Glycogen synthase kinase-3 beta; test: Activation of GSK-3beta in human SW480 cells assessed as downregulation of beta-catenin expression in nuclear fraction at 10 to 30 uM after 24 hrs by Western blot analysis; format: cell-based; procedure, shortened: as §2
[34] = tested on: HEK293; test: Cytotoxicity against HEK293 cells transfected with SuperTOPFlash reporter gene assessed as cell viability at 2.5 to 10 uM after 24 hrs by fluorescence assay; format: cell-based; settings: human, hek293, 24 h; procedure, shortened: as §5
[35] = tested on: HEK293; test: Cytotoxicity against HEK293 cells transfected with SuperTOPFlash reporter gene assessed as cell viability at 10 to 40 uM after 24 hrs by fluorescence assay; format: cell-based; settings: human, hek293, 24 h; procedure, shortened: as §5

Activity [2]: Active
Activity [4]: Active
Activity [5]: Active
Activity [6]: inactive
Activity [8]: Active
Activity [10]: Active
Activity [11]: inactive
inhibition [13]: Active
Activity [14]: Active
Activity [18]: Active
Activity [20]: 46%
Activity [21]: Active
Activity [22]: Active
Activity [24]: Dose-dependent effect
IC50 [24]: 6.8 µM
inhibition [25]: Active
Activity [26]: inactive
Activity [27]: inactive
Activity [28]: Active
Activity [29]: Active
Activity [31]: Active
Activity [33]: Active
Structure (SMILES): O=c1ccc2nccc3c4ccc(O)cc4n1c23
Activity [1]: Non-toxic
Activity [3]: inactive
Activity [7]: Active
IC50 [9]: 36.7 µM
IC50 [12]: > 40 µM
Activity [15]: inactive
IC50 [16]: 30 µM
Activity [17]: Non-toxic
IC50 [19]: > 40 µM
IC50 [23]: > 40 µM
IC50 [30]: 17.4 µM
Activity [32]: Active

Activity [24]: Dose-dependent effect
IC50 [24]: 3 µM
Structure (SMILES): CC(=O)O[C@@H]1C[C@H]2C(C)(C)C(=O)C=C[C@]2(C)[C@H]2CC[C@]3(C)C(=CC[C@H]3[C@H]3COC(=O)C3)[C@@]21C
IC50 [9]: 31.2 µM
IC50 [12]: > 40 µM
IC50 [16]: 24.4 µM
Activity [34]: Non-toxic
IC50 [19]: 26.4 µM
IC50 [23]: 31.7 µM
IC50 [30]: 11.2 µM

Activity [24]: Dose-dependent effect
IC50 [24]: 11.6 µM
Structure (SMILES): O=c1ccc2nccc3c4ccc(O[C@@H]5O[C@H](CO)[C@@H](O)[C@H](O)[C@H]5O)cc4n1c23
IC50 [9]: 36.7 µM
IC50 [12]: > 40 µM
IC50 [16]: > 40 µM
IC50 [19]: > 40 µM
IC50 [23]: > 40 µM
Activity [35]: Non-toxic
IC50 [30]: > 40 µM
